From PubChem BioAssay AID1496 (Sanford-Burnham Center for Chemical Genomics, 2009)
In all, about 220,000 compounds went through this assay and about 990 (0.45%) were called active. For the sample, actives were picked, then their nearest neighbours and some compounds at random. Values without a mark were called inactive.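 How the source made its calls: active means inhibition over about 50% at 20 µM in the single-dose screen (limit read from the data); inactive means the rest.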

molecular target: Runt-related transcription factor 1 (Homo sapiens) + Core-binding factor subunit beta (Homo sapiens) (UniProt Q01196+Q13951); experiment: inhibitors of RUNX1 Runt–CBFb binding, primary screen, biochemical, FRET, Cerulean-Runt, Venus-CBFb, uHTS (AID 1496); details: Cerulean-Runt/Venus-CBFb FRET ratio 530/480, 1 h; at 20 µM; hits give high values;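 further: 0% = DMSO wells and 100% = excess unlabeled CBFb competitor control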
Outline: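 Buffer or medium: Tris pH 7.5 buffer with BSA. Assay system: Cerulean-labeled Runt domain protein. Amount: each fluorescent fusion protein 100 nM. Read-out basis: loss of energy transfer signal. Incubation: 1 h compound exposure, room temperature. Probe or stimulus: Venus-CBFb binding partner, 100 nM. Detection: FRET, excitation 422 nm, emission at 530 and 480 nm.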

Sequence of Runt-related transcription factor 1 (Homo sapiens) + Core-binding factor subunit beta (Homo sapiens) (Q01196 whole entry, looked up, the tested form may be a part): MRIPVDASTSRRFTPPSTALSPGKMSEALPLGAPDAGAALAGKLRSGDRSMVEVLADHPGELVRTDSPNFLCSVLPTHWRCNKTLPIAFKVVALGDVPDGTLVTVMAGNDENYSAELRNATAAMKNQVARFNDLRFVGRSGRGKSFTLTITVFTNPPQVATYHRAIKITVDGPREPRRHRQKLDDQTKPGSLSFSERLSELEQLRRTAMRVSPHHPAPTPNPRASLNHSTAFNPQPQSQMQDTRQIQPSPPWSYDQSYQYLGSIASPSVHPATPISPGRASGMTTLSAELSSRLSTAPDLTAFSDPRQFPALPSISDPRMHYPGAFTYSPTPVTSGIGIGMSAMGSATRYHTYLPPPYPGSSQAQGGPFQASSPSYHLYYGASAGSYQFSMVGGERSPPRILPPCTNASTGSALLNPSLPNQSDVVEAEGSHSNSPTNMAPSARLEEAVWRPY
Sequence of Runt-related transcription factor 1 (Homo sapiens) + Core-binding factor subunit beta (Homo sapiens) (Q13951 whole entry, looked up, the tested form may be a part): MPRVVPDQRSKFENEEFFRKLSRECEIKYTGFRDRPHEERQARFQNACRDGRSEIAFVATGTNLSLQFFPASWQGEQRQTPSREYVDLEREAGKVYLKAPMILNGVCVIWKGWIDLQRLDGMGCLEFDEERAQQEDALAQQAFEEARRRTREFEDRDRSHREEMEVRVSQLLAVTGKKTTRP

SMILES	inhibition
CCc1ccnc(NS(=O)(=O)c2ccc3c(c2)OCCO3)c1	2.3%
CC(C)Oc1ccc(/C=C(\NC(=O)/C=C/c2ccco2)C(=O)NCCc2nc3ccccc3[nH]2)cc1	89.5% (active)
Cc1ccc(NS(=O)(=O)c2ccc(N/N=C/c3ccccc3OCC(=O)O)c([N+](=O)[O-])c2)c(C)c1	-12.7%
CCCN1C2=C(C(=O)CCC2)C(c2ccc(O)c(Br)c2)C2=C1CCCC2=O	53.1% (active)
O=c1c2cc(-c3ccccc3)sc2nc2n1N=C(c1cccs1)CS2	-2.4%
CC(C)Cn1c(N)c(C(=O)NCc2cccs2)c2nc3ccccc3nc21	16.3%
Cc1ccc(-n2c(N)c(C(=O)N3CCOCC3)sc2=S)c(C)c1	40.6%
CCN(CC)CCn1c(N)c(S(=O)(=O)c2ccccc2)c2nc3ccccc3nc21	5.9%
O=C(CNCc1cccs1)Nc1cc(S(=O)(=O)N2CCCC2)ccc1Cl	4.6%
COc1ccc(CCNC(=O)CCn2c(=O)c3ccccc3n(CC(=O)NCC3CCCO3)c2=O)cc1OC (stereo not given)	-1.8%
Nc1nc(NCC2CCCO2)nc(Nc2ccccc2F)c1[N+](=O)[O-] (stereo not given)	-3.8%
COC(=O)c1ccc(C(=O)OC)c(NC(=S)N2CCN(c3ccc(F)cc3)CC2)c1	8.1%
COCCCNC(=S)NCCNc1nc2cc(C)c(C)cc2cc1C#N	82.7% (active)
O=[N+]([O-])c1cccc(-c2nnc3c4ccccc4c4ccccc4n23)c1	4.4%
Cc1ccc(C(=O)OC(C)CN2CCOCC2)cc1 (stereo not given)	1.3%
COc1ccc2nc(N3CCCC(O)C3)c(C#N)cc2c1 (stereo not given)	81.1% (active)
CC(C)C[C@H](CO)Nc1nc(N(C)c2cccc(Cl)c2)c2ncn(C(C)C)c2n1	-4.6%
CCOC(=O)Cc1csc(SCc2cc(=O)oc3cc(O)ccc23)n1	77.8% (active)
O=C(NCc1ccco1)c1cccn2c(=O)c3c4c(sc3nc12)CCCC4	12.3%
CC1CCN(c2c(NCc3ccc(C(=O)NCc4ccccc4)cc3)c(=O)c2=O)CC1	0.6%
Cc1ccc(-c2cn3cc(C)ccc3n2)cc1	-4.5%
COc1ccc2oc(=O)c(C(=O)O)cc2c1	3.3%
COc1ccc2c(CN3CCN(S(=O)(=O)c4cccs4)CC3)cc(=O)oc2c1	-1.9%
COCCCNC(=S)NC(=O)c1ccc([N+](=O)[O-])cc1	4.5%

SMILES	inhibition
COC(=O)c1ccc(C(=O)OC)c(NC(=S)N2CCCCC2)c1	54% (active)
Cc1cc(C(=O)N2CCC(C(=O)O)CC2)c(C(F)(F)F)o1	0%
NC(=O)c1c(Nc2nc3c(F)cccc3s2)sc2c1CCCC2	117% (active)
CCN(CC)CCCN=C(N)N	2.2%
CC(C)(C)c1ccc(C(=O)NCCn2c(N)c(C#N)c3nc4ccccc4nc32)cc1	72.8% (active)
COc1ccc(C2/C=C\CN(CC(C)C)CC(=O)N2Cc2ccc(F)cc2)cc1 (stereo not given)	0%
COc1cccc2sc(Nc3nc(C)c(C(C)=O)s3)nc12	66.3% (active)
OCCN1CCN(C(=S)c2ccc(-c3ccccc3)cc2)CC1	53.6% (active)
O=C(Nc1nnc(CCN2CCCCC2)s1)c1cccc(Cl)c1	2.2%
CC(C)=C(NC(=O)c1ccco1)C(=O)NCCc1nc2ccccc2[nH]1	1.2%
COc1c(O)ccc2c1CN1CCc3cc4c(cc3C1C2)OCO4 (stereo not given)	66.6% (active)
S=C(NNC(=S)NC1CC2CCC1C2)NC1CC2C=CC1C2 (stereo not given)	11.8%
O=C(O)c1ccccc1OCc1ccccc1Cl	2.6%
CCC(=O)c1ccc(OCC(=O)Nc2ccc3nc(C)sc3c2)cc1	1.3%
Cc1c(Cc2ccccc2)c(=O)oc2cc(OCC(N)=O)ccc12	-0.8%
O=C(Oc1ccccc1)Oc1ccc2c(c1)oc(=O)c1ccccc12	-1%
CCN(CC)S(=O)(=O)c1ccc(N2CCOCC2)c(C(=O)O)c1	1%
COc1cc(COCC(O)CN2CCN(Cc3ccc4c(c3)OCO4)CC2)cc(OC)c1OC (stereo not given)	-1%
COc1ccccc1C1CCN(c2ccc([N+](=O)[O-])cn2)CC1	0.4%
CC(=O)NNC(=O)c1csc(Cc2c(Cl)sc3ccc(Cl)cc23)n1	1.6%
COc1ccc(N2CCN(C(=O)CSc3nc4cc(OC)c(OC)cc4cc3C#N)CC2)cc1	12.5%
COc1ccc(-c2csc3ncnc(Oc4ccc5c(C)cc(=O)oc5c4)c23)cc1	-0.5%
O=C(NCc1ccco1)C1CCCN(S(=O)(=O)c2cnc[nH]2)C1 (stereo not given)	1.5%
CCOC(=O)c1c(NC(=O)NC(C)(C)C)sc2c1CCN(C)C2	4.1%

SMILES	inhibition
CCOC(=O)C1=C(N)N2C(=O)C(C)SC2=C(C(=O)OCC)C1c1cc(OC)c(OC)c(OC)c1 (stereo not given)	-5%
CCOC(=O)c1ccc(NC(=O)c2nc[nH]c2C(=O)NCc2ccccc2)cc1	19.6%
CC(=O)Nc1cc2ccc(OC(C)=O)cc2oc1=O	86.5% (active)
O=C(NNS(=O)(=O)c1ccccc1)c1cnn(-c2ccc(Cl)cc2)c1C(F)(F)F	1.6%
COC(=O)c1ccccc1N=Nc1c(C)[nH][nH]c1=O	-3.8%
O=[N+]([O-])c1ccc2c(c1)C(O)n1nc(-c3ccccc3)nc1S2 (stereo not given)	-0.7%
CCCCCCc1cc2cc(-c3nnc(-c4ccccc4)o3)c(=O)oc2cc1O	84.6% (active)
CC(C)Sc1nnc([C@H](Cc2ccccc2)NC(=O)OC(C)(C)C)o1	4.8%
COCc1[nH]nc2c1C(C1C=CCCC1)C(C#N)=C(N)O2 (stereo not given)	-0.2%
CCn1cnc2scc(-c3ccc(C)c(C)c3)c2c1=O	0.4%
CSC1=NC2(C)CCCCC2C12C=CC(=O)C=C2 (stereo not given)	2.8%
N#CC1=C(N)Oc2c(sc3ccccc23)C1c1ccco1 (stereo not given)	15.7%
O=C1CSC(=S)N1/N=C/c1ccc(O)c([N+](=O)[O-])c1	26.4%
Cc1cccn2c(=O)c3cc(C(=O)N4COCC4(C)C)n(C)c3nc12	-1.7%
Cc1ccc(C(=O)Nc2cccc3ncccc23)cc1[N+](=O)[O-]	-0.8%
O=C1CCCCC1C(=O)c1ccccc1 (stereo not given)	1.7%
CCCc1cc(=O)[nH]c(SCc2cc(=O)oc3c(C)c(C)ccc23)n1	-10.5%
CCOc1ccc2nc(N3CCCN(C(=O)Nc4ccccc4C)CC3)c(C#N)cc2c1	29.2%
O=C(NCC1CCCO1)c1cc(-c2ccccc2)nc2ccccc12 (stereo not given)	1.5%
CS(=O)(=O)N(CC(O)Cn1c2ccccc2c2ccccc21)c1cccc2ccccc12 (stereo not given)	-3.3%
COc1ccc(/C=N/NS(=O)(=O)c2ccc(NC(C)=O)cc2)cc1	0.8%
Cc1cccc(N2C(=O)CC(SC(N)=Nc3ccccc3)C2=O)c1 (stereo not given)	-1.7%
Cc1cc2nc3c(=O)n(Cc4ccccc4)c(=O)[nH]c3nc2cc1N	-281%
CCCCN1C(=O)/C(=C/C=C2/C=Cc3ccccc3N2CC)SC1=S	27.9%

SMILES	inhibition
O=C(CN1CCN(S(=O)(=O)/C=C/c2ccccc2)CC1)Nc1ccc(N2CCOCC2)cc1	0.6%
CN1CCN(Cc2c(O)ccc3c2oc(=O)c2ccccc23)CC1	-1.7%
Cc1cc(C)c2c3c(sc2n1)C(c1ccccc1)C(C#N)=C(N)O3 (stereo not given)	66.6% (active)
Cc1c(CCC(=O)O)c(=O)oc2cc3occ(-c4ccccc4)c3cc12	-3.4%
CC(C)Cn1c(CCC(=O)O)ccc1-c1cccs1	65.6% (active)
Cc1cc(F)ccc1S(=O)(=O)Nc1ncnc2scc(-c3ccc(F)cc3)c12	66.8% (active)
CCc1nc(NCCO)c(C#N)c2c1CCCC2	-0.2%
CCN1CCN(c2nc(Nc3cccc(F)c3)nc(N)c2[N+](=O)[O-])CC1	-0.1%
CCCCN(CCCC)CC(O)Cn1c2ccccc2c(=O)c2ccccc21 (stereo not given)	80.3% (active)
CCOC(=O)c1ccc(NC(=O)c2nc[nH]c2C(=O)N[C@@H](CCCCNC(=O)OC(C)(C)C)C(=O)OC(C)(C)C)cc1	-5.6%
CCOc1ccccc1C1C(C(=O)OC)=CN(C)C=C1C(=O)OC	9.9%
CNC(=S)NNC(=O)c1ccc(N(C)C)cc1	1.6%
CCC1=C(C(=O)OC)C(c2cc(OC)ccc2OC)C(C#N)=C(N)O1 (stereo not given)	2%
Cc1ccc(-n2c(=O)c(C#N)cc3c(=O)n4ccccc4nc32)cc1C	19.9%
COC(=O)Cc1c(C)c2ccc(OCC(=O)NCc3ccc4c(c3)OCO4)cc2oc1=O	-2.3%
NC(=O)c1c(NC(=O)CSc2nc(N)cc(=O)[nH]2)sc2c1CCCC2	0.4%
CC(=O)Oc1ccc2c(C)c(CC(C)O)c(=O)oc2c1 (stereo not given)	52.3% (active)
O=C(Nc1cccc2ncccc12)C(Cl)(Cl)Cl	-0.7%
CCOC(=O)c1sc(=S)n(-c2cccc(OC)c2)c1N	34%
O=S(=O)(NC(=S)Nc1ccccc1)c1ccc(F)cc1	26.8%
COc1ccc(-c2cn3ccc(C)cc3n2)cc1	0.2%
COC(=O)Cn1c2ccc(C)cc2c2nc(C)sc21	50.7% (active)
Cc1cc(C)c(C#N)c(SCc2[nH]nc3c2C(c2ccccc2)C(C#N)=C(N)O3)n1 (stereo not given)	-1.5%
